Measured values reported in ChEMBL document CHEMBL4382192, “Discovery of a potent dual ALK and EGFR T790M inhibitor” (Eur J Med Chem, 2017).

Experiments:
[1] = Tmax in mouse at 10 mg/kg, po; type: ADME, organism-based; details: in vivo
[2] = system: Tyrosine-protein kinase ABL1 (Homo sapiens), P00519 [F317L]; assay: Binding affinity to human non-phosphorylated ABL1 F317L mutant (S229 to K512 residues) expressed in mammalian expression system assessed as residual binding level at 1 uM by Kinomescan method relative to control
How it was run: (§1)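 Kinome-wide selectivity panel run by the KINOMEscan method, with the test compound at a single concentration of 1 μM. Wild-type and mutant kinases were profiled in the same screen.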

[3] = target: Tyrosine-protein kinase ABL1 (Homo sapiens) (UniProt P00519); assay: Binding affinity to wild-type human phosphorylated ABL1 (S229 to K512 residues) expressed in mammalian expression system assessed as residual binding level at 1 uM by Kinomescan method relative to control
[4] = target: Aurora kinase A (Homo sapiens) (UniProt O14965); assay: Binding affinity to wild-type human partial length AURKA (E122 to K401 residues) expressed in mammalian expression system assessed as residual binding level at 1 uM by Kinomescan method relative to control
[5] = target: Calcium/calmodulin-dependent protein kinase type 1D (Homo sapiens) (UniProt Q8IU85); assay: Binding affinity to wild-type human partial length CAMK1D (M1 to K299 residues) expressed in bacterial expression system assessed as residual binding level at 1 uM by Kinomescan method relative to control
[6] = target: Cyclin-dependent kinase-like 3 (Homo sapiens) (UniProt Q8IVW4); assay: Binding affinity to wild-type human partial length CDKL3 (M1 to D327 residues) expressed in bacterial expression system assessed as residual binding level at 1 uM by Kinomescan method relative to control
[7] = target: Serine/threonine-protein kinase Chk2 (Homo sapiens) (UniProt O96017); assay: Binding affinity to wild-type human partial length CHEK2 (S253 to E574 residues) expressed in bacterial expression system assessed as residual binding level at 1 uM by Kinomescan method relative to control
[8] = target: Ephrin type-A receptor 1 (Homo sapiens) (UniProt P21709); assay: Binding affinity to wild-type human partial length EPHA1 (V588 to I913 residues) expressed in bacterial expression system assessed as residual binding level at 1 uM by Kinomescan method relative to control
[9] = target: Ephrin type-A receptor 6 (Homo sapiens) (UniProt Q9UF33); assay: Binding affinity to wild-type human partial length EPHA6 (Y700 to E1046 residues) expressed in bacterial expression system assessed as residual binding level at 1 uM by Kinomescan method relative to control
[10] = target: Tyrosine-protein kinase Fer (Homo sapiens) (UniProt P16591); assay: Binding affinity to wild-type human partial length FER (S542 to T822 residues) expressed in bacterial expression system assessed as residual binding level at 1 uM by Kinomescan method relative to control
[11] = target: Tyrosine-protein kinase ITK/TSK (Homo sapiens) (UniProt Q08881); assay: Binding affinity to wild-type human partial length ITK (R335 to L620 residues) expressed in bacterial expression system assessed as residual binding level at 1 uM by Kinomescan method relative to control
[12] = target: Mitogen-activated protein kinase 8 (Homo sapiens) (UniProt P45983); assay: Binding affinity to wild-type human full length JNK1 (M1 to Q384 residues) expressed in mammalian expression system assessed as residual binding level at 1 uM by Kinomescan method relative to control
How it was run: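 Single-point kinome-wide KINOMEscan binding panel, test compound at 1 μM, run by the provider's standard protocol.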

[13] = system: Mast/stem cell growth factor receptor Kit (Homo sapiens), P10721 [D816V]; assay: Binding affinity to human partial length KIT D816V mutant (I571 to D952 residues) expressed in bacterial expression system assessed as residual binding level at 1 uM by Kinomescan method relative to control; how it was run: as §1
[14] = target: Serine/threonine-protein kinase mTOR (Homo sapiens) (UniProt P42345); assay: Binding affinity to wild-type human partial length MTOR (L1382 to W2549 residues) expressed in mammalian expression system assessed as residual binding level at 1 uM by Kinomescan method relative to control
[15] = target: Myosin-IIIa (Homo sapiens) (UniProt Q8NEV4); assay: Binding affinity to wild-type human partial length MYO3A (M1 to K338 residues) expressed in bacterial expression system assessed as residual binding level at 1 uM by Kinomescan method relative to control
[16] = target: Myosin-IIIb (Homo sapiens) (UniProt Q8WXR4); assay: Binding affinity to wild-type human partial length MYO3B (M1 to D357 residues) expressed in bacterial expression system assessed as residual binding level at 1 uM by Kinomescan method relative to control
[17] = target: Serine/threonine-protein kinase pim-2 (Homo sapiens) (UniProt Q9P1W9); assay: Binding affinity to wild-type human partial length PIM2 (M1 to E291 residues) expressed in bacterial expression system assessed as residual binding level at 1 uM by Kinomescan method relative to control
[18] = target: Phosphatidylinositol 4-phosphate 5-kinase type-1 gamma (Homo sapiens) (UniProt O60331); assay: Binding affinity to wild-type human partial length PIP5K1C (M1 to T668 residues) expressed in mammalian expression system assessed as residual binding level at 1 uM by Kinomescan method relative to control
[19] = target: cGMP-dependent protein kinase 2 (Homo sapiens) (UniProt Q13237); assay: Binding affinity to wild-type human partial length PRKG2 (S422 to F762 residues) expressed in mammalian expression system assessed as residual binding level at 1 uM by Kinomescan method relative to control
[20] = target: Serine/threonine-protein kinase Sgk2 (Homo sapiens) (UniProt Q9HBY8); assay: Binding affinity to wild-type human partial length SGK2 (L54 to C427 residues) expressed in mammalian expression system assessed as residual binding level at 1 uM by Kinomescan method relative to control
[21] = target: Serine/threonine-protein kinase 35 (Homo sapiens) (UniProt Q8TDR2); assay: Binding affinity to wild-type human partial length STK35 (G182 to A534 residues) expressed in bacterial expression system assessed as residual binding level at 1 uM by Kinomescan method relative to control
[22] = target: High affinity nerve growth factor receptor (Homo sapiens) (UniProt P04629); assay: Binding affinity to wild-type human partial length TRKA (G475 to G790 residues) expressed in mammalian expression system assessed as residual binding level at 1 uM by Kinomescan method relative to control
[23] = target: Tyrosine-protein kinase receptor TYRO3 (Homo sapiens) (UniProt Q06418); assay: Binding affinity to wild-type human partial length TYRO3 (S497 to T814 residues) expressed in bacterial expression system assessed as residual binding level at 1 uM by Kinomescan method relative to control
[24] = target: Serine/threonine-protein kinase 25 (Homo sapiens) (UniProt O00506); assay: Binding affinity to wild-type human partial length YSK1 (V14 to H295 residues) expressed in bacterial expression system assessed as residual binding level at 1 uM by Kinomescan method relative to control

Sequence of Aurora kinase A (Homo sapiens) (O14965 whole entry, the tested form may be a part): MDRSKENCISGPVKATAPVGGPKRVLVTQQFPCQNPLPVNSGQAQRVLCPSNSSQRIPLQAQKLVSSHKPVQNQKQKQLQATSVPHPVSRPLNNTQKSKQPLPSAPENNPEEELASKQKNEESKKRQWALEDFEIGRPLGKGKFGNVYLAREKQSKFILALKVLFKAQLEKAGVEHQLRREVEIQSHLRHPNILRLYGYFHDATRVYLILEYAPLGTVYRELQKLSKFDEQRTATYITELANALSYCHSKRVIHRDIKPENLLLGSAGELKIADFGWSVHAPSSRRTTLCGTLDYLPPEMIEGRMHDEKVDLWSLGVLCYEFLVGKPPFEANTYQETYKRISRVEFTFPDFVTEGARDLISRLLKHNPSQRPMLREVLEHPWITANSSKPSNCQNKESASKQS
Sequence of Calcium/calmodulin-dependent protein kinase type 1D (Homo sapiens) (Q8IU85 whole entry, looked up, the tested form may be a part): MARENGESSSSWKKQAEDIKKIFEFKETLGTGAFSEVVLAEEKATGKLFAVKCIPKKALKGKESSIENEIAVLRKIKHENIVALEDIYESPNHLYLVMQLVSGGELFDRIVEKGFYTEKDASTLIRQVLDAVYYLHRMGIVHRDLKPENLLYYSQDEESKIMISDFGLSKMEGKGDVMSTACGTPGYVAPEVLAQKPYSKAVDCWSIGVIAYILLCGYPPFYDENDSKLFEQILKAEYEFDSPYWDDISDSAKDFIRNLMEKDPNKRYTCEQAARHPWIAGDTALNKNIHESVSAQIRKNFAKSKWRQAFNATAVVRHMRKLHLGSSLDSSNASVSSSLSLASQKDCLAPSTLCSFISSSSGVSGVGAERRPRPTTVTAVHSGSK
Sequence of cGMP-dependent protein kinase 2 (Homo sapiens) (Q13237 whole entry, the tested form may be a part): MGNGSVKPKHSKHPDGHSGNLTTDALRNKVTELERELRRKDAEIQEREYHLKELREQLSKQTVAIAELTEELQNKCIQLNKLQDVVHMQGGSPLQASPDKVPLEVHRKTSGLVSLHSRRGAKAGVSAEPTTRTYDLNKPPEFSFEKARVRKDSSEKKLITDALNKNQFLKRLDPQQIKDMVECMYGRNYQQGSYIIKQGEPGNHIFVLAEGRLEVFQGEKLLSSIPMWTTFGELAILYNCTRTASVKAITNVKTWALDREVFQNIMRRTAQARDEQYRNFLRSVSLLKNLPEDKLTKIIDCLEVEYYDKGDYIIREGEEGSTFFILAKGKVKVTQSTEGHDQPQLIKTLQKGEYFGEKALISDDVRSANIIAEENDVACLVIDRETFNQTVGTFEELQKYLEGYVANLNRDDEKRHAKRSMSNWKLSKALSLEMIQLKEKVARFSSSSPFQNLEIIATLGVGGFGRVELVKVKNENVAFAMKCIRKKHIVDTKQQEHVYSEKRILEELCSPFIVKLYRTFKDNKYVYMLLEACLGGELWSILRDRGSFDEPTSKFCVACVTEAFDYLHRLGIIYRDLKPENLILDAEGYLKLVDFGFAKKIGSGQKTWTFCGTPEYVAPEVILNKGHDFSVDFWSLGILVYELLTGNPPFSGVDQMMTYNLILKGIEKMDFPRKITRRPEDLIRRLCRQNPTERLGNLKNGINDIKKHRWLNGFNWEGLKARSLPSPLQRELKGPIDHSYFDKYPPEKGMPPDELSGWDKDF
Sequence of Tyrosine-protein kinase ABL1 (Homo sapiens), P00519 [F317L] (P00519 whole entry F317L, the tested form may be a part): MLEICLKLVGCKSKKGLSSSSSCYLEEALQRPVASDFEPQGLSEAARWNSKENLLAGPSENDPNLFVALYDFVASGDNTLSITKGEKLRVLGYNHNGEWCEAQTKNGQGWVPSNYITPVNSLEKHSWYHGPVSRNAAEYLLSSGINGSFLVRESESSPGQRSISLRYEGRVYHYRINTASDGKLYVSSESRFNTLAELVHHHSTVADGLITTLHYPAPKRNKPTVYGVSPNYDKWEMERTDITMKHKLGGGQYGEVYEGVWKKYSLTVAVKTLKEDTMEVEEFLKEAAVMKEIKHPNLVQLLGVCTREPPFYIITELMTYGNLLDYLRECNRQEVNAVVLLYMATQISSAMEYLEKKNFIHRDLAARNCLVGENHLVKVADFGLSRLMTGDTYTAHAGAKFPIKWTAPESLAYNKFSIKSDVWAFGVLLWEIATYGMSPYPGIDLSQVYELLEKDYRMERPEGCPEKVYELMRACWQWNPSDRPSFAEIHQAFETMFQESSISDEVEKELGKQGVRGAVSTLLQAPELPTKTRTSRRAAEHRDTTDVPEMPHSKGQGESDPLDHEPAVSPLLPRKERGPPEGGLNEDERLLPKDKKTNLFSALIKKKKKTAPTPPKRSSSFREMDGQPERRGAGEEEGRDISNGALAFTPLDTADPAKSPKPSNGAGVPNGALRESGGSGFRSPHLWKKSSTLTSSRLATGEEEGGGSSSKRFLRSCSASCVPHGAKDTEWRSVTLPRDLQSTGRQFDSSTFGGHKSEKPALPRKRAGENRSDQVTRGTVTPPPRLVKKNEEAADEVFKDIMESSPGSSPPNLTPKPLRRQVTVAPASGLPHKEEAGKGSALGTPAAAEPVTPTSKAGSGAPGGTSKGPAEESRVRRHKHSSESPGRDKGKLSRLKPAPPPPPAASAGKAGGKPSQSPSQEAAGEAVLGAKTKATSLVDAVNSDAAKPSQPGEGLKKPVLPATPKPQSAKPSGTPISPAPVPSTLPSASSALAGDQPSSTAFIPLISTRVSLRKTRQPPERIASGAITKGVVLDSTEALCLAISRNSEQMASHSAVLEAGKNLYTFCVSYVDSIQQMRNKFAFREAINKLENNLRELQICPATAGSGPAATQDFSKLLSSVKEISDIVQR
Sequence of Tyrosine-protein kinase ABL1 (Homo sapiens) (P00519 whole entry, the tested form may be a part): as the sequence (P00519 whole entry F317L, the tested form may be a part) above, with L317F counted along it
Sequence of Tyrosine-protein kinase receptor TYRO3 (Homo sapiens) (Q06418 whole entry, the tested form may be a part): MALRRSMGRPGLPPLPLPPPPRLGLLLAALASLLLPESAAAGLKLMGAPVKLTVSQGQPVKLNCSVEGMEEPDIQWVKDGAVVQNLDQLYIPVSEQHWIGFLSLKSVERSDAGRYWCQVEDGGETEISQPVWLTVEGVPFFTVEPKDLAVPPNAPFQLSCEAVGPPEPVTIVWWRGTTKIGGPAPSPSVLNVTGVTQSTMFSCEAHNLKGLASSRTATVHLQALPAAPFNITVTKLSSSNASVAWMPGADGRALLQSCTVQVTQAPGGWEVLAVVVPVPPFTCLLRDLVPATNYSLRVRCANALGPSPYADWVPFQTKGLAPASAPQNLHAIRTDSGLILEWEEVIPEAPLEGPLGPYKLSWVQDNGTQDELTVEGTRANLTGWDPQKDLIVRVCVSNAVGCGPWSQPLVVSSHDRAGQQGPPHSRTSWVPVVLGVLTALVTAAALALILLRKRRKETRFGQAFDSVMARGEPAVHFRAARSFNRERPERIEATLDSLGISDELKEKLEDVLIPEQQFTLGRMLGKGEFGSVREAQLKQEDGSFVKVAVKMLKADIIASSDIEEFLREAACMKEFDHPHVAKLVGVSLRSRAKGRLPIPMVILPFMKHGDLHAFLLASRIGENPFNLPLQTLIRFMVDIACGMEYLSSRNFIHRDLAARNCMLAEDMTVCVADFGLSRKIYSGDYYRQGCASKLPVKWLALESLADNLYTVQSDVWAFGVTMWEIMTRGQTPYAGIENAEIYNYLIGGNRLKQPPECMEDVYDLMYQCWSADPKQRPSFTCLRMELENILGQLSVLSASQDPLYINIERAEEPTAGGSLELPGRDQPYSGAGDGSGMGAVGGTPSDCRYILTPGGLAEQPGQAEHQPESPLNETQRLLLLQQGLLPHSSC
Sequence of Serine/threonine-protein kinase Sgk2 (Homo sapiens) (Q9HBY8 whole entry, the tested form may be a part): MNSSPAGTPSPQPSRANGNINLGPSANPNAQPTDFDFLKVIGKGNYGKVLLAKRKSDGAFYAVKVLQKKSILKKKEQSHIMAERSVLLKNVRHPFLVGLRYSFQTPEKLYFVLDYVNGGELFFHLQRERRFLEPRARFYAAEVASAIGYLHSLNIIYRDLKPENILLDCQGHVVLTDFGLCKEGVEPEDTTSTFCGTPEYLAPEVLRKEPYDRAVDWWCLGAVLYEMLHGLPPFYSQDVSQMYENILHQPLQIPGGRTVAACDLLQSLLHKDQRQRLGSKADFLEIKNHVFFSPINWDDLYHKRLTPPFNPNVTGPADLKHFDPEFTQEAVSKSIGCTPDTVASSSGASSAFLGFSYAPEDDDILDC

C=CC(=O)Nc1cc(Nc2ncc(Cl)c(Nc3ccccc3S(=O)(=O)C(C)C)n2)c(OC)cc1N(C)CCN(C)C
Tmax [1]: 1.17 h
Activity [2]: 0.8%
Activity [3]: 7.5%
Activity [4]: 4.2%
Activity [5]: 9.9%
Activity [6]: 66%
Activity [7]: 0.35%
Activity [8]: 12%
Activity [9]: 49%
Activity [10]: 0%
Activity [11]: 0.1%
Activity [12]: 59%
Activity [13]: 26%
Activity [14]: 100%
Activity [15]: 31%
Activity [16]: 1.8%
Activity [17]: 100%
Activity [18]: 98%
Activity [19]: 79%
Activity [20]: 95%
Activity [21]: 71%
Activity [22]: 13%
Activity [23]: 51%
Activity [24]: 81%
